Published values from different studies.
Compare with care: the assays were run in different laboratories.
SIGMAR1: Sigma non-opioid intracellular receptor 1 (SIGMAR1, Cavia porcellus, UniProt Q60492)
ADRA1D: Alpha-1D adrenergic receptor (ADRA1D, Homo sapiens, UniProt P25100)
ADRA2B: Alpha-2B adrenergic receptor (ADRA2B, Homo sapiens, UniProt P18089)
CASP7: Caspase-7 (CASP7, Homo sapiens, UniProt P55210)
Prostate-specific antigen: Prostate-specific antigen (Homo sapiens, UniProt P07288)
TMEM97: Sigma intracellular receptor 2 (TMEM97, Homo sapiens, UniProt Q5BJF2)
lecB: Fucose-binding lectin PA-IIL (lecB, Pseudomonas aeruginosa, UniProt Q9HYN5)

| Compound | target | read-out | mode | technique | pH | notes | Ki [µM] |
| --- | --- | --- | --- | --- | --- | --- | --- |
| CNC(=O)[C@@]12C[C@@H]1[C@@H](n1cnc3c(NC)nc(C#Cc4ccccc4)nc31)[C@H](O)[C@@H]2O | SIGMAR1 | ligand displacement | – | radioligand | – | – | 7.11 |
| O=C1c2ccccc2CCCN1CCCCN1CCN(c2ccccn2)CC1 | ADRA1D | ligand displacement | – | radioligand | – | – | 0.98 |
| O=C(NCCN1CCCCC1)c1ccc(OCCCF)c(Br)c1 | SIGMAR1 | ligand displacement | – | radioligand | – | cell membranes | 0.0233 |
| CCCNc1nc2ccccc2n1Cc1ccc(Cl)cc1 | ADRA2B | ligand displacement | – | radioligand | – | – | 0.677 |
| O=c1cc(-c2ccc(O)c(O)c2)oc2cc(O)cc(O)c12 | CASP7 | enzyme activity | inhibitor | fluorescence | – | – | 130 |
| CCCC[C@H](NC(=O)[C@H](CCC(N)=O)NC(=O)[C@H](CO)NC(=O)CCCCCN)C(=O)N[C@@H](CCCBr)B(O)O | Prostate-specific antigen | enzyme activity | inhibitor | fluorescence | pH 7.8 | – | 0.302 |
| COc1cc2c(cc1OC)CN(CCCNC(=O)c1ccc(C(=O)c3ccc([N+](=O)[O-])cc3)cc1)CC2 | TMEM97 | ligand displacement | – | radioligand | – | cell membranes | 1.2 |
| O=c1c(O)c(-c2ccc(O)c(O)c2)oc2cc(O)cc(O)c12 | CASP7 | enzyme activity | inhibitor | fluorescence | – | – | > 300 |
| CCCC[C@H](NC(=O)[C@H](CCC(N)=O)NC(=O)[C@H](CO)NC(=O)C[C@@H](Cc1ccc2ccccc2c1)NC(=O)CCCCCN)C(=O)N[C@@H](CCCBr)B(O)O | Prostate-specific antigen | enzyme activity | inhibitor | fluorescence | pH 7.8 | – | 0.102 |
| O=C(c1ccc(CNCCCN2CCN(C3CCCCC3)CC2)cc1)c1ccc([N+](=O)[O-])cc1 | TMEM97 | ligand displacement | – | radioligand | – | cell membranes | 0.033 |
| C[C@@H]1O[C@H](CNS(=O)(=O)c2ccc(CCn3cc(CN4CCN(c5cc6c(cc5F)c(=O)c(C(=O)O)cn6C5CC5)CC4)nn3)s2)[C@@H](O)[C@H](O)[C@@H]1O | lecB | ligand displacement | – | FP | – | – | 0.82 |
| CN(Cc1ccc(NC(=O)C2=Cc3cc(-c4ccc(OCCCF)cc4)ccc3CCC2)cc1)C1CCOCC1 | ADRA2B | ligand displacement | – | radioligand | – | – | 1.2 |
| CCCC[C@H](NC(=O)[C@H](CCC(N)=O)NC(=O)[C@H](CO)NC(=O)[C@H](Cc1ccccc1)NC(=O)CCCCCNC(=O)c1ccc(I)cc1)C(=O)N[C@@H](CCCBr)B(O)O | Prostate-specific antigen | enzyme activity | inhibitor | fluorescence | pH 7.8 | – | 0.0644 |
| CCCn1nc(C(=O)N2CCCCC2)c2c1CCC(NCCCNC)C2 (stereo not drawn) | TMEM97 | ligand displacement | – | radioligand | – | – | 1.99 |
| O=C(c1ccccc1)c1ccc(CNCCCN2C(=O)c3ccccc3C2=O)cc1 | TMEM97 | ligand displacement | – | radioligand | – | cell membranes | > 10 |
| CCCC[C@H](NC(=O)[C@H](CCC(N)=O)NC(=O)[C@H](CO)NC(=O)[C@H](C)NC(=O)CCCCCN)C(=O)N[C@@H](Cc1ccccc1)B(O)O | Prostate-specific antigen | enzyme activity | inhibitor | fluorescence | pH 7.8 | – | 0.31 |
| O=C(NCCN1CCCCC1)c1cc(Br)ccc1O | SIGMAR1 | ligand displacement | – | radioligand | – | cell membranes | > 10 |
| C#CCN(CCCN1CCN(C2CCCCC2)CC1)c1ccc(C(=O)c2ccccc2)cc1 | TMEM97 | ligand displacement | – | radioligand | – | cell membranes | 0.0777 |
| CN(Cc1ccc(NC(=O)C2=Cc3cc(-c4ccc(OCCCCCF)cc4)ccc3CCC2)cc1)C1CCOCC1 | ADRA2B | ligand displacement | – | radioligand | – | – | 6.81 |
| CCCn1nc(C(=O)N2CCCCC2)c2c1CCC(NCCc1ccncc1)C2 (stereo not drawn) | TMEM97 | ligand displacement | – | radioligand | – | – | > 10 |
| COc1ccc2c(c1)C(=O)N(CCN1CCN(c3ccccc3OC)CC1)C2 | ADRA1D | ligand displacement | – | radioligand | – | – | 0.0124 |
| C#CCNCc1ccc(C(=O)c2ccc([N+](=O)[O-])cc2)cc1 | TMEM97 | ligand displacement | – | radioligand | – | cell membranes | > 10 |
| Cc1cc(Oc2nccc3c2ccn3C)ccc1-c1c(C)c(=O)[nH]c(=O)n1C | Muscarinic acetylcholine receptor M3 (CHRM3, Homo sapiens, UniProt P20309) | ligand displacement | – | radioligand | – | – | 4.2 |
| CCCC[C@H](NC(=O)[C@H](CCC(N)=O)NC(=O)[C@H](CO)NC(=O)[C@H](C)NC(=O)CCCCCN)C(=O)N[C@@H](CCCBr)B(O)O | Prostate-specific antigen | enzyme activity | inhibitor | fluorescence | pH 7.8 | – | 0.0521 |
| C[C@@H]1O[C@H](CNS(=O)(=O)c2ccc(CCn3cc(CCN4CCN(c5cc6c(cc5F)c(=O)c(C(=O)O)cn6C5CC5)CC4)nn3)s2)[C@@H](O)[C@H](O)[C@@H]1O | lecB | ligand displacement | – | FP | – | – | 0.89 |
| CCCC[C@H](NC(=O)[C@H](CCC(N)=O)NC(=O)[C@H](CO)NC(=O)[C@H](Cc1ccccc1)NC(=O)CCCCCN)C(=O)N[C@@H](CCCBr)B(O)O | Prostate-specific antigen | enzyme activity | inhibitor | fluorescence | pH 7.8 | – | 0.0723 |
| OCCCN1CC[C@@H]2C[C@H]1c1cc(-c3ccc(C(F)(F)F)cc3)ccc12 | TMEM97 | ligand displacement | – | radioligand | – | – | 0.017 |
| CCCC[C@H](NC(=O)[C@H](CCCCN)NC(=O)[C@H](CO)NC(=O)[C@H](CO)NC(=O)OCc1ccccc1)C(=O)N[C@@H](Cc1ccccc1)B(O)O | Prostate-specific antigen | enzyme activity | inhibitor | fluorescence | pH 7.8 | – | 0.165 |
| CCCCN1CCC(COC(=O)c2ccc(N)c(OCF)c2)CC1 | ADRA2B | cell-free assay | – | radioligand | – | – | > 10 |
| O[C@@H]1[C@H](O)[C@@H]2C[C@@H]2[C@H]1n1cnc2c(NCc3cccc(Cl)c3)nc(C#Cc3ccccc3)nc21 | SIGMAR1 | ligand displacement | – | radioligand | – | – | 7.66 |
